M1 antag = antagonists of human M1 muscarinic receptor; P11229; CHO-K1 hM1, Fluo-8 calcium fluorescence, ACh EC80 antagonist; inhibition, % at 3 µM; 360,000 tested, 1.3% active; AID 588852;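 active means percent inhibition above its own plate's cutoff, namely the mean of that plate's compound wells plus 3 SD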;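 further: peak over basal fluorescence ratio during 140 s after agonist addition; 0% = ACh EC80 plus DMSO and 100% = DMSO alone without agonist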
Target sequence (P11229 whole entry, looked up): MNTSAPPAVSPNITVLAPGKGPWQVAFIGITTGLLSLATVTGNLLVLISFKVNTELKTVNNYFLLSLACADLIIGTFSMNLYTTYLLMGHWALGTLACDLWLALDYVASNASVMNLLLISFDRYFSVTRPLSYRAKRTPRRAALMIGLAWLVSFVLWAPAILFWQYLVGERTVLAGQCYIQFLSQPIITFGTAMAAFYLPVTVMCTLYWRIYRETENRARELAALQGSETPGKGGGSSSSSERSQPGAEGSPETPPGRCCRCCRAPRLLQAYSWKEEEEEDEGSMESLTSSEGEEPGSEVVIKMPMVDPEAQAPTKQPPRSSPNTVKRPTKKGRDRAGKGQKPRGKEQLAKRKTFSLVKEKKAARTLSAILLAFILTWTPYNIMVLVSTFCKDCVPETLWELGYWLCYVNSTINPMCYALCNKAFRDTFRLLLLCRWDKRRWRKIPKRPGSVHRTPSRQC
TAAR1 antagonist = antagonists of human TAAR1 | CHO RD-HGA16 TAAR1, Fluo-8 calcium fluorescence, antagonist | inhibition, % at 3 µM | 360,000 tested, 1.5% active | AID 624466;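 active means inhibition above a per-plate cutoff, the mean inhibition of test compounds on that plate plus 3 SD, cut at about 49% in these data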;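 further: 0% = DMSO plus EC80 beta-PEA response and 100% = DMSO alone without agonist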
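Assay system: RD-HGA16 CHO cells with stable hTAAR1 and Gα16 / Reagent: EC80 β-phenethylamine stimulus / Doses: 3 µM, single point / Timing: dye loading 75 min at 37 °C, then 30 min room temperature / Measured by: Fluo-8 intracellular calcium dye fluorescence, real-time kinetic reads / Controls: vehicle wells and EC80 agonist wells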
M1 ag = agonists of human M1 muscarinic receptor; P11229; CHO-K1 hM1, Fluo-8 calcium fluorescence, agonist mode; 0% DMSO, 100% acetylcholine EC100; activation, % at 3 µM; 360,000 tested, 0.33% active; AID 588814;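 active means activation above the run's mean compound activation plus 3 SD, cut at about 16% in these data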;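 further: peak over basal fluorescence ratio within a 140 s kinetic read after compound addition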
TAAR1 agonist = human TAAR1 agonism; Q96RJ0; CHO RD-HGA16 TAAR1, Fluo-8 calcium fluorescence; vehicle wells 0%, saturating PEA agonist 100%; activation, % at 3 µM; 360,000 tested, 0.99% active;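 active means activation above the mean activation of all test compounds in the run plus 3 SD, cut at about 38% in these data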
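Test system: RD-HGA16 (CHO) cells co-expressing Gα16 and hTAAR1 | Doses: Single dose, 3 µM | Schedule: 17-24 h seeding, 75 min 37 °C dye, 30 min RT | Evaluation: % activation from peak over basal fluorescence ratio, DMSO-to-PEA scaled | Technique: Kinetic Fluo-8 calcium fluorescence | Benchmarks: Low control DMSO, high control PEA (EC100)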
M1 PAM = positive allosteric modulators of human M1 muscarinic receptor. 360,000 tested, 0.088% active. activation, % at 3 µM. AID 588819. CHO-K1 hM1, Fluo-8 calcium fluorescence, ACh EC20; 0% = ACh EC20, 100% = maximal ACh; in the data active means activation above about 19%, passing the limit was not always enough
TAAR1 ag conf = human TAAR1 agonism, confirmed. shares compounds with TAAR1 agonist. CHO RD-HGA16 TAAR1, Fluo-8 calcium fluorescence; scaled: DMSO 0%, maximal phenethylamine 100%. 2,400 tested, 82% active. activation, % at 3 µM. AID 651783;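 active means activation above a cutoff set at the run's mean compound activation plus 3 SD, cut at about 39% in these data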
Ga16 ag counter = nonselective agonist in parental cells, TAAR1 agonist counter-screen; activation, % at 3 µM; CHO-Ga16 parental, Fluo-8 calcium fluorescence; normalized to maximal ATP response, DMSO zero; shares compounds with TAAR1 agonist; 2,400 tested, 50% active;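 active means activation above the run cutoff, the mean activation over all tested wells plus 3 SD, cut at about 12% in these data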;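 further: 0% = DMSO wells and 100% = maximal ATP response on the peak over basal ratio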
TAAR1 desensitize = counter-screen for human TAAR1 agonists: agonists that desensitize TAAR1. inhibition, % at 3 µM. CHO RD-HGA16 hTAAR1, Fluo-8 calcium, beta-PEA response inhibition. shares compounds with TAAR1 agonist. 2,400 tested, 46% active. AID 651951;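 active means inhibition above the run cutoff, the mean inhibition of all test compounds plus 3 SD, cut at about 49% in these data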;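 further: beta-PEA stimulus applied at its EC80; loss of beta-PEA calcium signal after compound pretreatment read as receptor desensitization; 0% = DMSO with beta-PEA at EC80 and 100% = DMSO alone without agonist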
Ga16 antag count = nonselective Ga16 antagonism, counter-screen | shares compounds with TAAR1 agonist | CHO-Ga16 ATP-induced calcium, Fluo-8 fluorescence | inhibition, % at 3 µM | 2,400 tested, 39% active | AID 651952;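 active means inhibition above the plate's mean compound inhibition plus 3 SD, computed per plate, cut at about 22% in these data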;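 further: 0% = EC80 ATP with DMSO and 100% = DMSO wells without ATP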
The depositor's hits bear a star; / = not tested or not shown; ! = repeats disagree. Hits are enriched below; roughly 3.4% of the tested compounds scored in any of these assays.

SMILES | M1 antag | TAAR1 antagonist | M1 ag | TAAR1 agonist | M1 PAM | TAAR1 ag conf | Ga16 ag counter | TAAR1 desensitize | Ga16 antag count
COC(=O)C1=C(c2ccc(-c3ccccc3)c(F)c2)C[C@@H]2CC[C@H]1N2C(=O)NC1CCCCC1 | 2 | -3 | -3 | 8 | 2 | / | / | / | /
O=C(Nc1ccc(Cl)cc1)Nc1nccs1 | 0 | 33 | 2 | 50* | 3 | 56* | 8 | 34 | 22*
O=C(c1ccc(C(F)(F)F)cc1)C1CCCN(Cc2ccncc2)C1 (stereo not given) | 24 | -4 | -5 | 1 | -20 | / | / | / | /
Cc1cccc(N2C(=O)/C(=C/N3CCN(C(=O)c4ccco4)CC3)C(=O)NC2=S)c1 | 27 | -14 | -1 | 49* | -8 | 61* | 0 | 4 | 5
CCCC(C)CC1(CCO)C(=O)NC(=S)NC1=O (stereo not given) | -9 | -3 | 0 | 2 | 2 | / | / | / | /
CCCCOc1ccc(CCN)cc1Cl | 1 | 67* | 4 | 87* | 3 | 99* | 18* | 84* | 12
COc1ccc(CCN)cc1O | -19 | 8 | 5 | 47* | -3 | 62* | 0 | 22 | 9
N#CC1c2ccccc2-n2nncc2CN1S(=O)(=O)c1cc(Cl)cc(Cl)c1 (stereo not given) | -12 | -15 | -4 | 1 | 7 | / | / | / | /
CCOC(=O)CNC(=O)N1Cc2cc(Br)ccc2-n2nncc2C1 | / | 4 | / | -1 | / | / | / | / | /
Cc1ccc(N2C(=O)/C(=C/N3CCN(C(=O)c4ccco4)CC3)C(=O)NC2=S)cc1C | 1 | -7 | -2 | 56* | 5 | 73* | 1 | 6 | 2
CCCn1cc(CN2CCCC(C(=O)c3cccc(OC)c3)C2)c(C)n1 (stereo not given) | 24 | -1 | -12 | 10 | -30 | / | / | / | /
CC1=C(C)CN2CC(C#N)=C(N)C2C1 (stereo not given) | -3 | / | -4 | / | 2 | / | / | / | /
CN1C[C@H](CO)C=C2c3cccc4[nH]cc(c34)C[C@H]21 | -4 | 64* | -7 | 64* | 4 | 92* | 3 | 85* | 7
CCOC(=O)C(O)(c1ccc(NC(=S)NC(=O)c2ccc(Cl)cc2Cl)c(C)c1)C(F)(F)F (stereo not given) | 49* | 99* | 22* | 76* | -12 | 96* | 56* | 107* | 85*
CN1C(=O)NC(=O)C2(CCCC2)C1=O | 6 | 4 | 3 | 2 | -1 | / | / | / | /
O=C1NC(=O)C(=Cc2ccc(Cl)cc2)C(=O)N1 | / | -16 | / | 1 | / | / | / | / | /
CCOC(=O)[C@]12Cc3ccccc3[C@H]1N(CCC(=O)OC)C(=O)c1ccccc12 | / | -24 | / | 3 | / | / | / | / | /
CC(C)C[C@@H]1COc2cc(N3CCN(C)CC3)ccc2S(=O)(=O)N1 | / | -2 | / | 1 | / | / | / | / | /
COc1ccc(S(=O)(=O)N2Cc3ccccc3-n3nncc3C2)cc1 | -3 | -8 | -4 | 2 | -3 | / | / | / | /
CCC(=NCCc1ccccc1)c1c(O)[nH]c(=O)[nH]c1=O | -9 | / | -2 | / | 9 | / | 3 | / | 4
CN(CCc1ccccc1)Cc1c[nH]c2ccccc12 | -6 | 84* | -4 | 93* | 4 | 96* | 2 | 77* | 2
FC(F)(F)c1ccc(-c2ccc3c(c2)CNCc2cnnn2-3)cc1 | -4 | -12 | -4 | 5 | 10 | / | / | / | /
CN1CC(C(=O)c2ccc(Cl)cc2)C(c2ccccc2)C1 (stereo not given) | -9 | 2 | -7 | 45* | -2 | 75* | 13* | 36 | 11
CN1C2CCC1CC(OC(=O)c1ccc([N+](=O)[O-])cc1)C2 (stereo not given) | 6 | -1 | -12 | 0 | -1 | / | / | / | /
CC(C)Oc1ccc(CCN)cc1Cl | 1 | -28 | -7 | 52* | 5 | 68* | 11 | 11 | 2
SMILES | M1 antag | TAAR1 antagonist | M1 ag | TAAR1 agonist | M1 PAM | TAAR1 ag conf | Ga16 ag counter | TAAR1 desensitize | Ga16 antag count
CCOC(=O)C(O)(c1ccc(NC(=S)NC(=O)c2ccc(Cl)cc2Cl)cc1)C(F)(F)F (stereo not given) | 25 | 79* | 21* | 78* | -1 | 74* | 45* | 93* | 73*
c1ccc(CN2Cc3ccccc3-n3nncc3C2)nc1 | -15 | -8 | -4 | 3 | 9 | / | / | / | /
C[C@]12CC[C@H](O)CC1C(=O)CC1C2CC[C@@]2(C)C1CC[C@@H]2O (stereo not given in full) | -13 | -3 | -6 | 2 | 4 | / | / | / | /
CCN(CC)c1ccc(/C=C2/C(=O)NC(=O)N(Cc3ccco3)C2=O)cc1 | -5 | 21 | -7 | 45* | -4 | 66* | 30* | 41 | 34*
CCOC(=O)c1c(NC(=O)c2c(N)n(CCCOC)c3nc4ccccc4nc23)sc2c1CCCC2 | 6 | -3 | -3 | 10 | -6 | / | / | / | /
CCN(CC)Cc1c[nH]c2ccccc12 | -31 | 10 | -1 | 9 | 6 | / | / | / | /
Cc1cccc(CCNCc2cc3ccc(C)cc3[nH]c2=O)c1 | -13 | 70* | -5 | 83* | 7 | 100* | 5 | 93* | -1
COc1cc(O)cc2c1C(=O)OC(C)CCCC(=O)CCC/C=C\2 (stereo not given) | -6 | 10 | 0 | 55* | 3 | 30 | 26* | 35 | 23*
CC1CN(CC(=O)c2ccccc2Cl)CC(C)O1 (stereo not given) | -9 | 54* | -5 | 85* | 10 | 106* | 3 | 44 | -10
CC(N)Cc1ccc(O)cc1 (stereo not given) | / | 54*! | / | 96* | / | 94* | 3 | 84* | 5
CCCCn1c(O)c(C(C)=NCCc2ccccc2)c(=O)[nH]c1=O | -9 | 34 | -3 | 73* | 10 | 44* | 4 | 11 | 11

Screens (PubChem BioAssay)
